Assay results: publication PMC5697452 (ACS Chemical Biology, 2017)
Entries after “also recorded” stand apart in the source; their conditions may differ.

Columns and labels:
proMMP-9 [1] = biological target: T1, proMMP-9 (Homo sapiens, UniProt P14780); assay: Tryptophan fluorescence blue-shift binding assay with proMMP-9
proMMP-9/MMP-2PEX = assay: Tryptophan fluorescence binding assay with chimera proMMP-9/MMP-2PEX; design: species or system human; settings: chimera with MMP-2 PEX domain, 0.5 μM
Outline: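 Purified recombinant chimera (0.5 μM) was titrated with test compound in TNC buffer (50 mM Tris-HCl, 10 mM CaCl2, pH 7.5). A buffer-only addition served as the protein stability control. After each addition the sample was stirred 1 min at RT, excited at 280 nm, and scanned 300–425 nm, averaging three scans. Kd was fitted to ΔF/ΔFMax, where ΔF is the emission shift in nm.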

proMMP-9 [2] = biological target: T1, proMMP-9; assay: Saturated transfer difference; type: binding; settings: compound:protein 38:1 (300 µM:8 µM), 4 °C
proMMP-2 = biological target: T2, proMMP-2 (Homo sapiens, UniProt P08253); assay: Saturated transfer difference; type: binding; settings: compound:protein 38:1 (300 µM:8 µM), 4 °C
T2 sequence (P08253 30-660 limits assumed): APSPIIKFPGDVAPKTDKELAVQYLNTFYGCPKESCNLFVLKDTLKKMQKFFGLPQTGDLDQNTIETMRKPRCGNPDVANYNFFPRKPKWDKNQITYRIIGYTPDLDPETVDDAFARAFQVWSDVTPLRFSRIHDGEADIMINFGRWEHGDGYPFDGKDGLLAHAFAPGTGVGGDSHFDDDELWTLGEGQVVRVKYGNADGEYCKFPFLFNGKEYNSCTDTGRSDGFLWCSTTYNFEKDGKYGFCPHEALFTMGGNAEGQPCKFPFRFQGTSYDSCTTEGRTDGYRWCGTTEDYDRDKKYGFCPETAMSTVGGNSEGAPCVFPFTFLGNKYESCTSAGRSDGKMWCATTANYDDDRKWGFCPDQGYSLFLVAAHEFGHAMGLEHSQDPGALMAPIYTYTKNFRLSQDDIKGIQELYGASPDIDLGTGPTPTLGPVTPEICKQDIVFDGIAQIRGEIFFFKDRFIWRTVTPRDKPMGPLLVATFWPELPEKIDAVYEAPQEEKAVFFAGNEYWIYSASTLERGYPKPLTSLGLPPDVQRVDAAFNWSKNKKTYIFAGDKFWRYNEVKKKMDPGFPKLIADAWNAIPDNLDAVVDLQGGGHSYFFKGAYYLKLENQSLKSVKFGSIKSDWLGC

APMA-activated MMP-9 = APMA-activated MMP-9 (Homo sapiens, UniProt P14780); assay: Fluorogenic peptide assay of MMP-9 catalytic activity; type: biochemical; settings: 10 μM fluorogenic peptide, 2 h; for inhibition of MMP-9 catalytic activity: 50 μM compound
APMA-activated MMP-9, sequence (P14780 107-707 limits assumed): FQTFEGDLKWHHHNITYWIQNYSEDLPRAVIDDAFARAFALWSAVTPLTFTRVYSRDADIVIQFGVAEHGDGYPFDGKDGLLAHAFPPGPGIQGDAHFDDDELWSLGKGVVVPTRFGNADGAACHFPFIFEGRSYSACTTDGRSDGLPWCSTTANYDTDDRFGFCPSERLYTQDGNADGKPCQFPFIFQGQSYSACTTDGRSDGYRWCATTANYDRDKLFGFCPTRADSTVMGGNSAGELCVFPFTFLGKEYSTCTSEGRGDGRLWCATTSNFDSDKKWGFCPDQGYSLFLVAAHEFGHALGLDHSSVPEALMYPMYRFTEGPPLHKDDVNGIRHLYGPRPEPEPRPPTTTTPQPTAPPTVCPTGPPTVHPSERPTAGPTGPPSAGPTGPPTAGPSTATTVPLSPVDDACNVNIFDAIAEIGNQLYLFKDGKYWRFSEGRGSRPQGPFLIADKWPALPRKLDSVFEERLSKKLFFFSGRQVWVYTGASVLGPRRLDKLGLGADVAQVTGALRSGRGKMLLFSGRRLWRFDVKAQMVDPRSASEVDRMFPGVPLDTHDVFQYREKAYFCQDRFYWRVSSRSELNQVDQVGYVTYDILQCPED
Outline: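 Recombinant proMMP-9 was activated overnight at 37 °C in TNC buffer with 1 mM APMA. […] Fluorescence (ex 320/em 405 nm) was read every 10 min over 2 h.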

COS-1 cells = assay: MTT cell viability, COS-1 cells; type: cell-based, monkey; settings: 24 h
Outline: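 COS-1 cells stably expressing vector control or proMMP-9 cDNA were treated 24 h with DMSO, 50 μM compound, or 100 nM staurosporine (positive control for acute toxicity). Viability was assessed by MTT.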

[3] = test system: HT1080 fibrosarcoma cells; assay: Chronic toxicity in HT1080 fibrosarcoma cells; type: cell-based, human; settings: 100 μM, retreated every 3 days for 9 days; data not shown
Outline: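 HT1080 cells were cultured in complete medium with or without compound, with medium and compound replaced repeatedly over 9 days. Viability was measured daily by MTT: 4 h at 37 °C, then formazan solubilised and absorbance read at 570 nm.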

[4] = test system: HT1080 fibrosarcoma cells; assay: Two-dimensional dot migration assay, HT1080 cells; type: cell-based, human; settings: 50 µM, relative to control groups
[5] = test system: proMMP-2 expressing COS-1 cells; assay: Two-dimensional dot migration assay, COS-1 cells expressing proMMP-2; type: cell-based, monkey; settings: 50 μM
Outline: (§1)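 COS-1 cells expressed vector pQCXIP, proMMP-2, proMMP-9 or proMMP-14 (polyethylenimine transfection, 48 h at 37 °C); expression was checked by immunoblot of lysates and serum-free medium. Cells were mixed 1:1 with neutralized type I collagen (3 mg/mL) on ice, and 1 μL dots (1 × 10^7 cells/mL) were set. Dots were covered with complete medium ± 50 μM compound for 18 h, then fixed and DAPI-stained, and migrated cells were counted.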

[6] = test system: proMMP-14 expressing COS-1 cells; assay: Two-dimensional dot migration assay, COS-1 cells expressing proMMP-14; type: cell-based, monkey; settings: 50 μM
Outline: as §1

[7] = test system: EGFR, AKT, Erk1/2, Src, FAK, PAX phosphorylation; assay: Immunoblot of downstream signaling phosphorylation in HT1080 cells; type: cell-based, human; settings: 50 μM
Outline: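 HT1080 cells transiently expressing Myc-tagged MMP-9 were treated with 50 μM compound. Lysates were run on 10% SDS-PAGE and immunoblotted for phospho-Src Tyr418, phospho-FAK Tyr576/577 and phospho-PAX Tyr118.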

HT1080 cells [8] = assay: Immunofluorescence of HT1080 cells; type: cell-based, human; settings: for MMP-9 cell surface localization: 50 μM; for formation of FAK and PAX adhesion junctions: 50 μM overnight
Outline: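 HT1080 cells were fixed in 4% paraformaldehyde/PBS and blocked in 5% BSA/PBS. Staining used anti-MMP-9 (anti-rabbit Alexa 488) with anti-α4 and/or anti-β1 integrin (anti-mouse Alexa 568), or anti-p-FAK Tyr576/577 (Alexa 568) and anti-p-PAX Tyr118 (Alexa 488). Nuclei were counterstained with DAPI, and images were taken by two-photon laser-scanning confocal microscopy.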

[9] = test system: EGFR-CD44 and EGFR-β1 integrin; assay: Co-immunoprecipitation of endogenous EGFR in HT1080 cells; type: cell-based, human; settings: 50 μM
HT1080 cells [10] = assay: Cellular adhesion assay on collagen or fibronectin; type: cell-based, human; settings: 30 min at 37 °C
Outline: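 HT1080 cells seeded in 96-well plates coated with a thin layer of collagen or fibronectin (5 μg/mL in PBS). Cells were held 30 min at 37 °C with test compound. Wells were then washed and the cells fixed in 4% paraformaldehyde and stained with DAPI. Adherent cells were imaged and counted automatically.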

[11] = test system: HT1080 cells on chicken embryo CAM; assay: Chorioallantoic membrane; type: in vivo; settings: final concentration estimated 0.5 μM, 4-day incubation, vs DMSO and 1f
Outline: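 Fertilized white chicken eggs were incubated 3 days at 37 °C and 70% humidity, then cultured ex ovo in Petri dishes. HT1080 cells adsorbed onto a gelatin sponge were implanted on the CAM. Compound was added from a 100 μM stock (estimated final 0.5 μM); DMSO served as control. Blood vessels surrounding the sponge were counted on day 4 at 37 °C.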

[12] = test system: HT1080 cells on chicken embryo CAM; assay: Chorioallantoic membrane; type: in vivo; settings: final concentration estimated 0.5 μM, 7-day incubation, vs DMSO and 1f
Outline: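 Ex ovo chick embryos were inoculated at day 10 with pretreated GFP-expressing HT1080 cells in a 3 mg/mL collagen solution seeded atop the CAM. Compound was added from a 100 μM stock (estimated final 0.5 μM), with DMSO control. After 7 days at 37 °C, CAM segments were formalin-fixed, OCT-embedded, cut at 6 μm and H&E stained. GFP+ cells were scored by fluorescence microscopy.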

[13] = test system: proMMP-9-mediated cancer cell migration; settings: in vitro; cited from earlier work
MMP-9 = settings: cited from earlier work
closely related MMPs = settings: cited from earlier work
cancer metastasis = settings: in vivo mouse xenograft model; cited from earlier work

T1 sequence (P14780 20-707 limits assumed): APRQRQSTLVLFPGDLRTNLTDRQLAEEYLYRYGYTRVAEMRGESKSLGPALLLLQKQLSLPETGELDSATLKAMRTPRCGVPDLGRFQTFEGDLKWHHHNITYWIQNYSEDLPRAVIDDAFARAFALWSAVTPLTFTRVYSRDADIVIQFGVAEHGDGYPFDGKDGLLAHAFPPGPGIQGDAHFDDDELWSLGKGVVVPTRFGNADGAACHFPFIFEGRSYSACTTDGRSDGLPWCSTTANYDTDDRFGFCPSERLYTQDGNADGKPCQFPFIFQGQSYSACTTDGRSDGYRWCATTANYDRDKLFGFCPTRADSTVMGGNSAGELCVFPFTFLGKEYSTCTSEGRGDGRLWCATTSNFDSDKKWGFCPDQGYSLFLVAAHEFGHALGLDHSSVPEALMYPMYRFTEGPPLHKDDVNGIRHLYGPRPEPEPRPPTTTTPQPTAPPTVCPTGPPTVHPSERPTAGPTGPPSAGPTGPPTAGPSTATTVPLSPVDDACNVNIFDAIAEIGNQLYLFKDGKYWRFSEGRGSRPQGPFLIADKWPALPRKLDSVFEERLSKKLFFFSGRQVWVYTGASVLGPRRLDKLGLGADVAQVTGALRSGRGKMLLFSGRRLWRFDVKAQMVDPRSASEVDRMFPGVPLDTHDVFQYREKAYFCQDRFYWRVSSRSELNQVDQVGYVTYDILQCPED

O=C(CCCSc1nc2c(c(=O)[nH]1)CCCC2)Nc1ccc(F)cc1 [Compound 3c, N-(4-Fluorophenyl)-4-(4-oxo-3,4,5,6,7,8-hexahydroquinazolin-2-ylthio)butanamide]
binding affinity relative to parent compound 1a (proMMP-9 [1]; Kd comparison): four times tighter | maximal λMax shift (proMMP-9 [1]; after treatment with 25 μM inhibitor, ex 280 nm): 9 nm | Kd (proMMP-9 [1]; tryptophan fluorescence, purified recombinant proMMP-9 0.5 μM, TNC buffer pH 7.5): 0.32 µM | shift in tryptophan fluorescence upon titration (proMMP-9/MMP-2PEX): no shift in fluorescence was observed | STD NMR peaks (proMMP-9 [2]): STD peaks were observed in the presence of proMMP-9 | STD NMR peaks (proMMP-2): not in the presence of proMMP-2 | inhibition of MMP-9 catalytic activity (APMA-activated MMP-9): No inhibition of the catalytic activity was observed | decrease in cell growth (COS-1 cells; 50 μM, nonstatistically significant): 8% | cell death (chronic toxicity) [3]: No cell death was observed | inhibition of migration [4]: the same inhibition potency was observed | inhibition of proMMP-2 mediated cell migration [5]: lack of inhibition | inhibition of proMMP-14 mediated cell migration [6]: lack of inhibition | phosphorylation of Src Tyr418 and downstream FAK Tyr576/577 and PAX Tyr118 [7]: reduced Src^Tyr418 phosphorylation | MMP-9 cell surface localization (HT1080 cells [8]): loss of MMP-9 from the cell surface | formation of FAK and PAX adhesion junctions (HT1080 cells [8]): decrease in the formation of FAK and PAX adhesion junctions | interaction between EGFR-CD44 and EGFR-β1 integrin [9]: Decreased interaction between EGFR-CD44 and EGFR-β1 integrin | cell adhesion to collagen or fibronectin (HT1080 cells [10]; 50 µM): inhibited cellular adhesion | angiogenic potential of HT1080 cells (neovascularization) [11]: reduces angiogenesis; also recorded: significantly reduced the angiogenic potential | invasion of CAM tissue by HT1080 cells [12]: blocks cancer cell invasion of the basement membrane; also recorded: reduced invasion of CAM tissue

CN[C@@H]1C[C@H]2O[C@@](C)([C@@H]1OC)n1c3ccccc3c3c4c(c5c6ccccc6n2c5c31)C(=O)NC4 [STS, staurosporine, reference compound]
cell death (COS-1 cells; 100 nM, positive control): Significant cell death

CNC(=O)[C@@H](NC(=O)[C@H](CC(C)C)[C@H](O)C(=O)NO)C(C)(C)C [Marimastat, reference compound]
substrate cleavage by activated MMP-9 (APMA-activated MMP-9; 250 nM Marimastat): no substrate cleavage was observed | formation of focal adhesion contact sites (HT1080 cells [8]; 80 nM marimastat): did not prevent the formation of focal adhesion contact sites | cell adhesion to collagen or fibronectin (HT1080 cells [10]; 80 nM Marimastat): no observable effect on cell attachment

CCCc1cc(=O)nc(SCC(=O)Nc2ccc(OC(F)F)cc2)[nH]1 [Compound 1a, N-(4-Difluoromethoxyphenyl)-2-(4-oxo-6-propyl-1,4-dihydropyrimidin-2-ylthio)acetamide]
inhibition of MMP-9 catalytic activity (APMA-activated MMP-9): No inhibition of the catalytic activity was observed | inhibition of migration [4]: the same inhibition potency was observed | phosphorylation of Src Tyr418 and downstream FAK Tyr576/577 and PAX Tyr118 [7]: reduced Src^Tyr418 phosphorylation | MMP-9 cell surface localization (HT1080 cells [8]): loss of MMP-9 from the cell surface | formation of FAK and PAX adhesion junctions (HT1080 cells [8]): decrease in the formation of FAK and PAX adhesion junctions | cell adhesion to collagen or fibronectin (HT1080 cells [10]; 50 µM): inhibited cellular adhesion | angiogenic potential of HT1080 cells (neovascularization) [11]: significantly reduced the angiogenic potential | invasion of CAM tissue by HT1080 cells [12]: reduced invasion of CAM tissue | proMMP-9-mediated cancer cell migration and proliferation [13]: inhibited proMMP-9-mediated cancer cell migration and proliferation | inhibition of MMP-9 enzymatic activity (MMP-9): did not inhibit MMP-9 enzymatic activity | binding to closely related MMPs (closely related MMPs): does not bind to closely related MMPs | cancer metastasis (cancer metastasis): effectively prevented cancer metastasis
